Reference: ChEMBL document CHEMBL1131143, “Predictive models for GABAA/benzodiazepine receptor subtypes: studies of quantitative structure-activity relationships for imidazobenzodiazepines at five recombinant GABAA/benzodiazepine receptor subtypes [alphaxbeta3gamma2 (x = 1-3, 5, and 6)] via comparative molecular field analysis” (J Med Chem, 1998)

Key:
Type in all cases: protein-complex assay
[1] = molecular target: T1, GABA-A receptor; alpha-5/beta-3/gamma-2 (Homo sapiens, UniProt P18507+P28472+P31644); test: Binding affinity for Gamma-aminobutyric acid A receptor alpha-5-beta-3-gamma-2
T1 sequence (P18507 whole entry): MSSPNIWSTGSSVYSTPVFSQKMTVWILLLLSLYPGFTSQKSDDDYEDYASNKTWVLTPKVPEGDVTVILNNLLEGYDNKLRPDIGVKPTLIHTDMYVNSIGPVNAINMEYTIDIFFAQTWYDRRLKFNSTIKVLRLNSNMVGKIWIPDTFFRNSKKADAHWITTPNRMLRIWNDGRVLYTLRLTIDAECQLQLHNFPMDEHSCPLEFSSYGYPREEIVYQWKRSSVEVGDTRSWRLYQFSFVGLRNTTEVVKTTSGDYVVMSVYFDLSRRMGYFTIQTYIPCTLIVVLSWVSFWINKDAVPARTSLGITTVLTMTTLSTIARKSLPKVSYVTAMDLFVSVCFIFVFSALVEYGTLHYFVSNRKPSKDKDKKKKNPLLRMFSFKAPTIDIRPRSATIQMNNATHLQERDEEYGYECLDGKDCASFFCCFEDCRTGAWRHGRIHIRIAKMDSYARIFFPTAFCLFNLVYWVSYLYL
T1 sequence (P28472 whole entry): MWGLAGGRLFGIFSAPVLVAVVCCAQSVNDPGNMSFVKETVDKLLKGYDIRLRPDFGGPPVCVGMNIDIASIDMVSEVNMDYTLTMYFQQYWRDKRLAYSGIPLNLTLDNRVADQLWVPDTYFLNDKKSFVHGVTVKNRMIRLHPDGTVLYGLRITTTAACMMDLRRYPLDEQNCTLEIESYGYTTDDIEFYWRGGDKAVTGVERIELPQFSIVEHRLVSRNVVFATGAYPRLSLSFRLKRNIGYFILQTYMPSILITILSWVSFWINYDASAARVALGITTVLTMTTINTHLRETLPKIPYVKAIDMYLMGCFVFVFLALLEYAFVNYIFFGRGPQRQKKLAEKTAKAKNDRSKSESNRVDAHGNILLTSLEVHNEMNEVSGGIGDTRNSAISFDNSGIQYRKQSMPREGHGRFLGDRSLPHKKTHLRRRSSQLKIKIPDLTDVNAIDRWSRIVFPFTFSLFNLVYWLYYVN
T1 sequence (P31644 whole entry): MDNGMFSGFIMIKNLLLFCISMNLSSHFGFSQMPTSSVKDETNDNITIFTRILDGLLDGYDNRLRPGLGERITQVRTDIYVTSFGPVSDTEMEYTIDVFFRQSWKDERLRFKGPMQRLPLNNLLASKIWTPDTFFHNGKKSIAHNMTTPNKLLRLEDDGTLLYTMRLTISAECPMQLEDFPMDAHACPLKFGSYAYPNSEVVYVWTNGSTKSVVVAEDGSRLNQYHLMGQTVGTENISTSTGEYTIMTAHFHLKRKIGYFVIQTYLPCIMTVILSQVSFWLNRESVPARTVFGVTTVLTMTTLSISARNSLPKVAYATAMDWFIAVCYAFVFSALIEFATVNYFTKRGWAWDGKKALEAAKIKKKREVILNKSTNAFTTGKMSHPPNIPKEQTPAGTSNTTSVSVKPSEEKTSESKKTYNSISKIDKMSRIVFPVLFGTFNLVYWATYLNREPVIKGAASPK

[2] = molecular target: T2, GABA-A receptor; alpha-2/beta-3/gamma-2 (Homo sapiens, UniProt P18507+P28472+P47869); test: Binding affinity tested against alpha-2-beta-3-gamma-2 GABAA/BzR receptor subtype.
T2 sequence (P18507 whole entry): T1 sequence (P18507 whole entry)
T2 sequence (P28472 whole entry): T1 sequence (P28472 whole entry)
T2 sequence (P47869 whole entry): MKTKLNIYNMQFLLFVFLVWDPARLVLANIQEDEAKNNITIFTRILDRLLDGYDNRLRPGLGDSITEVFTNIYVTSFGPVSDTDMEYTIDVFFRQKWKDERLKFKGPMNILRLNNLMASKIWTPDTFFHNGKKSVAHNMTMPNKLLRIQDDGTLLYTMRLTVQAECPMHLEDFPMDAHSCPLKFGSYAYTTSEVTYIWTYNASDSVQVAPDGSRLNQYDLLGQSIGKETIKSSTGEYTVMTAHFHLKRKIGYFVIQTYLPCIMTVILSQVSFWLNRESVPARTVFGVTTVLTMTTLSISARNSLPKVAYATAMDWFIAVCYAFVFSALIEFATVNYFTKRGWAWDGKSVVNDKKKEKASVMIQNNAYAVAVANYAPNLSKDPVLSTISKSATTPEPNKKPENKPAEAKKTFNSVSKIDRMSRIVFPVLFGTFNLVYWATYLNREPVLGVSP

[3] = molecular target: GABA-A receptor; alpha-6/beta-3/gamma-2 (Homo sapiens, UniProt P18507+P28472+Q16445); test: Binding affinity against Gamma-aminobutyric acid A receptor alpha-6-beta-3-gamma-2
Sequence of GABA-A receptor; alpha-6/beta-3/gamma-2 (Q16445 whole entry, one chain of several): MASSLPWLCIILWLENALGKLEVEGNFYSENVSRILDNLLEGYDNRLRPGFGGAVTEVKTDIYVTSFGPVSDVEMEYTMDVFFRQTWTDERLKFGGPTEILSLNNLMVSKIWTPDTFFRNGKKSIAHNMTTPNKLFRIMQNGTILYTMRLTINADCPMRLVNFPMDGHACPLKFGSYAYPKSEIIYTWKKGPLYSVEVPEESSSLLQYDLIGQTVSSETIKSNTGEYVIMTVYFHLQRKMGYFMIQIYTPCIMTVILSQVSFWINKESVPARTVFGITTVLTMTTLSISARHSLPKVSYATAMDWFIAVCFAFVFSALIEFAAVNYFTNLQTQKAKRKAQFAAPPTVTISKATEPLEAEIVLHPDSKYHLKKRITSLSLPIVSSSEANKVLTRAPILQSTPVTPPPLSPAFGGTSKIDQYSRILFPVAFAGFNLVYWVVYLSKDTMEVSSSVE
Method in brief: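 Cells scraped into PBS, spun at 3000g, resuspended in 10 mM KH₂PO₄/100 mM KCl pH 7.4. Nonspecific binding with 10⁻⁵ M diazepam; 1 h to equilibrium at 4 °C; filtration, ice-cold buffer wash, scintillation counting.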

[4] = molecular target: T3, GABA-A receptor; alpha-3/beta-3/gamma-2 (Homo sapiens, UniProt P18507+P28472+P34903); test: Binding affinity against alpha-3-beta-3-gamma-2 GABAA/BzR receptor subtype.
T3 sequence (P18507 whole entry): T1 sequence (P18507 whole entry)
T3 sequence (P28472 whole entry): T1 sequence (P28472 whole entry)
T3 sequence (P34903 whole entry): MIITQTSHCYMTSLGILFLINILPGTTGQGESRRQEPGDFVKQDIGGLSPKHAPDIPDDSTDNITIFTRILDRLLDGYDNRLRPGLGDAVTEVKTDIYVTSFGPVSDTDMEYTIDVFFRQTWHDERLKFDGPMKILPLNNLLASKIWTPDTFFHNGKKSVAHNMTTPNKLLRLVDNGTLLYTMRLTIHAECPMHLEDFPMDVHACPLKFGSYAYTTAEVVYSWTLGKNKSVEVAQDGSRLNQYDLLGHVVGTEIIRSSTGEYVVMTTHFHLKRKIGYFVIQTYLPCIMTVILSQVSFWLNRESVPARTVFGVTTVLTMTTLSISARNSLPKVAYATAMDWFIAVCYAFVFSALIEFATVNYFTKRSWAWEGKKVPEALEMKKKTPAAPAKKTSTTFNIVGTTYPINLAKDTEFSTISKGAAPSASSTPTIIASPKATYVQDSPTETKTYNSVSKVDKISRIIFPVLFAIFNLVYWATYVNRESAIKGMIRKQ

[5] = molecular target: GABA-A receptor; alpha-1/beta-3/gamma-2 (Homo sapiens) (UniProt P14867+P18507+P28472); test: It is the ratio of Ki value for alpha-1-beta-3-gamma-2 to that of alpha-5-beta-3-gamma-2
[6] = molecular target: T4, GABA-A receptor; alpha-1/beta-3/gamma-2 (Homo sapiens, UniProt P14867+P18507+P28472); test: Binding affinity against alpha-1-beta-3-gamma-2 GABAA/BzR receptor subtype.
T4 sequence (P14867 whole entry): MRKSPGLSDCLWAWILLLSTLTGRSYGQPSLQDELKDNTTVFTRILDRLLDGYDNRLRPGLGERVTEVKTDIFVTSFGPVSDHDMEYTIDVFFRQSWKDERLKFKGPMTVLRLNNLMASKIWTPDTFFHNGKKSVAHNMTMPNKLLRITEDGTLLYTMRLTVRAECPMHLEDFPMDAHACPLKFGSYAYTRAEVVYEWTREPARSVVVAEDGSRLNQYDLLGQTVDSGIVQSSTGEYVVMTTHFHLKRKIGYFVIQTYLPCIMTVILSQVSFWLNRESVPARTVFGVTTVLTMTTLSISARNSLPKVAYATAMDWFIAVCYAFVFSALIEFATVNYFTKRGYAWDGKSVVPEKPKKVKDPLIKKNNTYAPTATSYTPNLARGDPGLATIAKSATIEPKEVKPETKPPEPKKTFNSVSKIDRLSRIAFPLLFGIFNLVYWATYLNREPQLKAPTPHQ
T4 sequence (P18507 whole entry): T1 sequence (P18507 whole entry)
T4 sequence (P28472 whole entry): T1 sequence (P28472 whole entry)

Compound	Ki [1] [nM]	Ki [2] [nM]	Ki [3] [nM]	Ki [4] [nM]	Ratio [5]	Ki [6] [nM]
C#Cc1ccc2c(c1)C(=O)N1CCC[C@@H]1c1c(C(=O)OCC)ncn1-2	7.2	318	61	102	39	283
CCOC(=O)c1ncn2c1[C@@H]1CCCN1C(=O)c1cc(OC)ccc1-2	0.45	27.4	83.2	27.5	108	48.5
CCOCc1ncn2c1CN(C)C(=O)c1cc(Cl)ccc1-2	82.7	> 300	> 300	> 300	> 3.6	> 300
C#Cc1ccc2c(c1)C(=O)N1CCC[C@H]1c1c(-c3nc(CC)no3)ncn1-2	2.4	40	150	85	36	86
CC#Cc1ccc2c(c1)C(=O)N(C)Cc1c(C(=O)OCC)ncn1-2	1.68	22.2	> 100	16.5	6	10.1
C#Cc1ccc2c(c1)C(=O)N1CCC[C@H]1c1c(-c3nc(C(C)C)no3)ncn1-2	4.8	85	333	97	15	73
C#Cc1ccc2c(c1)C(=O)N1CC[C@H]1c1c(C(=O)OCC)ncn1-2	0.37	12	42	10	57	21
CCOC(=O)c1ncn2c1[C@@H]1CCCN1C(=O)c1cc(Br)ccc1-2	1	29	46	15	49	49
CCOC(=O)c1ncn2c1CN(C)C(=O)c1cc(CC)ccc1-2	1.5	27	176	26.1	13.6	20.4
CCOC(=O)c1ncn2c1[C@@H]1CCN1C(=O)c1cc(C#C[Si](C)(C)C)ccc1-2	2.6	60	180	48	32	83
CN1Cc2c(C(=O)OC(C)(C)C)ncn2-c2ccc(Br)cc2C1=O	0.47	10.7	9.4	9.2	24.3	11.4
CCOC(=O)c1ncn2c1[C@@H]1CCCN1C(=O)c1cc(C#C[Si](C)(C)C)ccc1-2	4	124	340	79	50	200
